This note sets out measurements from ChEMBL document CHEMBL3046765, “Subnanomolar inhibitor of cytochrome bc1 complex designed by optimizing interaction with conformationally flexible residues” (J Am Chem Soc, 2010).

Molecules are shown by their SMILES. Activity calls are given as the source filed them. No cut-off for these calls is given here.

One assay has as its target Cytochrome b (Sus scrofa, UniProt P24964). As to the kind of experiment: Inhibition of Sus scrofa (pig) heart cytochrome bc1 complex using succinate and cytochrome c as substrates by spectrophotometric analysis.
Assay [1] concerns the target Cytochrome b (Sus scrofa) (UniProt P24964). Put plainly: Ratio of pyraclostrobin Ki to compound Ki for Sus scrofa (pig) heart cytochrome bc1 complex.
For assay [2], the species on record is Sus scrofa. As to the kind of experiment: Competitive inhibition of Sus scrofa (pig) heart cytochrome bc1 complex using ubiquinol as substrate.
For assay [3], the species on record is Sus scrofa. As to the kind of experiment: Non-competitive inhibition of Sus scrofa (pig) heart cytochrome bc1 complex using cytochrome c as substrate. The essentials:
(§1)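 Progress curves at 0–5 nM inhibitor fitted by nonlinear regression for v0, vs, kobs; kobs versus inhibitor gives k+0, k−0; Ki = k−0/k+0. Cytochrome c 4–48 µM varied at fixed inhibitor for mechanism.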

Assay [4] addresses Cytochrome b (Sus scrofa) (UniProt P24964). As to the kind of experiment: Ratio of azoxystobin Ki to compound Ki for Sus scrofa (pig) heart cytochrome bc1 complex.
Assay [5] shares this target. Put plainly: Inhibition of Sus scrofa (pig) heart cytochrome bc1 complex using succinate as substrate at 7.5 to 25 nM by spectropfhotometric analysis.
Assay [6] deals with Succinate-ubiquinone oxidoreductase (Sus scrofa) (UniProt A5GZW8+D0VWV4). As to the kind of experiment: Inhibition of Sus scrofa (pig) heart succinate-ubiquinone reductase using succinate and DCIP as substrate by spectrophotometric analysis by spectrophotometric analysis. Type of assay: protein-complex assay. The method in brief: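 Porcine heart SCR preparation; complex II activity as succinate oxidation by 53 µM DCIP in 100 mM PBS pH 7.4, 0.3 mM EDTA, 20 mM succinate, 23°C, started by enzyme addition. DCIP reduction followed continuously at A600 (ε 21 mM−1cm−1) with varying inhibitor concentrations.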

Assay [7] has as its target Cytochrome b (Sus scrofa) (UniProt P24964). As to the kind of experiment: Ratio of kresoxim-methyl Ki to compound Ki for Sus scrofa (pig) heart cytochrome bc1 complex.
Assay [8] concerns the target T1, Succinate dehydrogenase [ubiquinone] iron-sulfur subunit, mitochondrial (Sus scrofa) (UniProt Q007T0).
T1 sequence (whole entry): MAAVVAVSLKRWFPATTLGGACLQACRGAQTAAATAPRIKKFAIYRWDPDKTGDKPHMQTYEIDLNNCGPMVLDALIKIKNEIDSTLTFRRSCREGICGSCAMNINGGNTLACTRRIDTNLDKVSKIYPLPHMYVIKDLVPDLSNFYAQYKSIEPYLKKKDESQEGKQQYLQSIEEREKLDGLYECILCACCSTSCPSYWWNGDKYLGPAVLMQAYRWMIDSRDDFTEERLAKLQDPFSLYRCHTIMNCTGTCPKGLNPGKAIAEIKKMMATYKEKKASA
Put plainly: Inhibition of Sus scrofa (pig) heart succinate-cytochrome c reductase (Electron transport protein complex 2/3) using succinate and cytochrome c as substrate at 1 to 5 nM by spectrophotometric analysis. The method in brief: as §1

Assay [9] has as its target T1, Succinate dehydrogenase [ubiquinone] iron-sulfur subunit, mitochondrial (Sus scrofa). Put plainly: Inhibition of Sus scrofa (pig) heart succinate-cytochrome c reductase (Electron transport protein complex 2/3) using succinate and cytochrome c as substrate by spectrophotometric analysis. The method in brief: as §1

Sequence of Cytochrome b (P24964 whole entry): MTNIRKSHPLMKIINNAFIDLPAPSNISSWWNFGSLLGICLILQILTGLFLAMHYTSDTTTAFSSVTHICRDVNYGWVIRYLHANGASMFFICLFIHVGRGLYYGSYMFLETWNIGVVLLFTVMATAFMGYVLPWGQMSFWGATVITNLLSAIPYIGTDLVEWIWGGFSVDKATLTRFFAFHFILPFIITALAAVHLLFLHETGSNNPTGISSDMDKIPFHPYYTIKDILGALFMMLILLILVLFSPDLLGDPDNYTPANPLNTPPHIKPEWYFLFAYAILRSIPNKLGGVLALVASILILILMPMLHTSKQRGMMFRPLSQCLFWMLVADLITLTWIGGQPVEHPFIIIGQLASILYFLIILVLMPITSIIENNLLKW
Sequence of Cytochrome b (Sus scrofa) (P24964 whole entry): as above

Regarding `CO/C=C(/C(=O)OC)c1ccccc1COc1cc(-c2cc(C)ccc2OC)nn1C`, at Cytochrome b, affinity was put at a Ki of 19.9 nM.

As to `CO/N=C(/C(=O)OC)c1ccccc1COc1ccccc1C` [KRESOXIM-METHYL], on Cytochrome b, the Ki amounted to 160 nM.

On to `CO/C=C(/C(=O)OC)c1ccccc1Oc1cc(Oc2ccccc2C#N)ncn1` [AZOXYSTROBIN], for which the Ki at Cytochrome b came to 298 nM.

The molecule `COC(=O)N(OC)c1ccccc1COc1ccn(-c2ccc(Cl)cc2)n1` [PYRACLOSTROBIN] returned an inhibitory constant (Ki) on Cytochrome b of 3.3 nM.

At Cytochrome b, `CO/C=C(/C(=O)OC)c1ccccc1COc1cc(-c2ccccc2OC(=O)c2ccc(F)cc2)nn1C` displayed an inhibitory constant (Ki) of 97.7 nM.

In the case of `CO/C=C(/C(=O)OC)c1ccccc1COc1cc(-c2cc(Cl)ccc2O)nn1C`, the Ratio Ki amounted to 5.8 in [1], 522 in assay [4] and 280 in assay [7]. Further, the inhibition result (in the assay listed under Sus scrofa [2]; in the assay listed under Sus scrofa [3]; in assay [5]; in assay [8]) was “Active” in each case. Also, in assay [6], the inhibition entry is “inactive”. This molecule showed an inhibition constant Ki at Cytochrome b of 0.57 nM.

In the case of `CO/C=C(/C(=O)OC)c1ccccc1COc1cc(-c2ccccc2OCc2ccccc2)nn1C`, at Cytochrome b, the Ki came to 12.7 nM.

For `CO/N=C(/C(=O)OC)c1ccccc1COc1cc(-c2ccccc2O)nn1C`, the inhibition result in assay [9] was “Active”. In addition, in [6], the inhibition result was “inactive”. This molecule also yielded an inhibitory constant (Ki) on Cytochrome b of 3.8 nM.

As to `CO/C=C(/C(=O)OC)c1ccccc1COc1cc(-c2ccccc2O)nn1C`, the inhibition entry in [9] was “Active”. The inhibition entry in assay [6] is “inactive”. The molecule also showed a Ki at Cytochrome b of 1.2 nM.

Consider `CO/C=C(/C(=O)OC)c1ccccc1COc1cc(-c2cc(C)ccc2O)nn1C`, for which the inhibition result in [9] was “Active”. Besides, the inhibition entry in assay [6] was “inactive”. The Ki on Cytochrome b worked out at 3.1 nM.

Turning to `CO/C=C(/C(=O)OC)c1ccccc1COc1cc(-c2ccccc2OC)nn1C`, affinity on Cytochrome b was put at a Ki of 29.1 nM.

The term Ki denotes a measure of affinity in units of concentration, obtained from inhibition or displacement.
